High-throughput results from PubChem BioAssay.
TRPC6 activator – activators of mouse TRPC6 channel. Q61143. B-score at 10 µM. HEK293-TRPC6 membrane potential dye fluorescence; stronger effect = higher value. 0.13% of 310,000 active;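 active means B-score of the integrated fluorescence ratio above library mean plus 3 SD, and starting fluorescence ratio within library mean plus 5 SD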;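 further: higher score means more depolarization so channel activation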
TRPC4 act – TRPC4 (mouse) channel activation; B-score at 10 µM; AID 2237; HEK293 TRPC4beta/mu-opioid, Fluo4 calcium fluorescence; stronger effect = higher value; 0.49% of 310,000 active; Q9QUQ5;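 active means B-score above 5 SD of library B-scores, and initial fluorescence ratio not above library mean plus 5 SD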;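 further: positive B-score marks a calcium rise read as TRPC4 activation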
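Assay system: HEK293 stable line with TRPC4beta plus mu-opioid receptor. Times: dye 45 min RT, read 110 s. Measured by: kinetic Fluo4 calcium fluorescence. Measure: B score of integrated ratio. Controls: assay buffer as low control, maximal DAMGO as high control.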
TRPC4 inh – inhibitors of mouse TRPC4 channel. AID 2247. HEK293 TRPC4beta/mu-opioid, DAMGO-evoked Fluo4 calcium flux; stronger effect = lower value. 0.39% of 300,000 active. B-score at 10 µM. Q9QUQ5;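 active means B-score over 3 SD under the library average, no early fluorescence shift, positive overall ratio signal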
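Assay system: TRPC4beta/mu-opioid receptor HEK293 cell line; compound dosing: single concentration per test compound; detection: Fluo4 Ca2+ flux fluorescence; evaluation: per-well B score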
TRPC6 inh – blocks the mouse TRPC6 cation channel. HEK293-TRPC6, membrane potential dye, ACh-evoked depolarization; stronger effect = lower value. Q61143. B-score at 10 µM. 1.1% of 310,000 active. AID 2553;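 active means B-score under library mean minus 3 SD, initial fluorescence not abnormally high, positive integrated signal ratio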;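 further: B-score derived from integrated fluorescence ratio over the kinetic read; more negative B-score means stronger inhibition of depolarization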
TRPC4 PAM – allosterically enhances the mouse TRPC4 cation channel; Q9QUQ5; HEK293 TRPC4beta/mu-opioid, DAMGO EC20, Fluo-4 Ca2+ flux; stronger effect = higher value; B-score at 10 µM; 0.42% of 310,000 active; AID 2227;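 active means B-score of calcium response area above 5 SD of library B-scores, with initial fluorescence ratio within 5 SD of library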;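 further: B-score of integrated fluorescence ratio over time as area under calcium response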
* marks the source's active call; other numbers are inactive results; i = inactive. An excerpt weighted towards active compounds, which were near 2.3% of everything screened.

SMILES | TRPC6 activator | TRPC4 act | TRPC4 inh | TRPC6 inh | TRPC4 PAM
CCOc1ccc2[nH]c3c(N4CCN(c5ccccn5)CC4)ncnc3c2c1 | i | i | -6* | i | i
COc1ccc(-c2cc(C3CCN(c4cc(Cl)nc(N)n4)CC3)[nH]n2)cc1 | i | i | i | i | 38*
Cc1ccoc1C(=O)Nc1cccc2ccccc12 | i | i | i | i | i
COc1ccc(NC(=O)NC2CCCc3ccccc32)c(OC)c1 (stereo not given) | i | i | i | i | i
CN(CCCN1c2ccccc2CCc2ccccc21)CC(=O)c1ccc(Cl)cc1 | i | i | i | i | i
CCCCC(=O)N(c1ccc(C(=O)O)cc1)c1nc(-c2ccc(Cl)cc2)c(CC)s1 | i | i | -6* | i | i
COC(=O)c1ccsc1NC(=O)CCS(=O)(=O)c1ccc(Cl)cc1 | i | i | i | i | i
Fc1ccc(-n2cc(CNCCc3cccnc3)c(-c3ccccc3Cl)n2)cc1 | i | 124* | i | i | i
CC(=O)c1ccc2c(c1)N(C)c1ccccc1S2 | i | i | -6* | i | i
COc1ccc(C2N(c3ccccc3)C(=S)N3CCCN23)cc1 (stereo not given) | i | i | i | i | i
CCCN(CCC)CCNC(=O)c1cc2c(-c3ccc(Cl)cc3)nn(C)c2s1 | i | 47* | i | i | i
CCCN1CCC(NC(=O)CCc2nnc(Cc3cc(OC)ccc3OC)o2)CC1 | i | 55* | i | i | 10*
CCCCOc1ccc(CONS(=O)(=O)c2ccc(NC(C)=O)cc2)cc1Cl | i | i | i | i | i
O/N=C/Cc1[nH]c2ccccc2c1-c1ccccc1 | i | i | -5* | i | i
COC(=O)c1ccccc1NC(=S)N(Cc1ccc2c(c1)OCO2)Cc1cc2ccc(C)cc2[nH]c1=O | i | i | i | i | i
COc1cc(/C(C)=N/N2CCN(c3ccccc3OC)CC2)ccc1O | i | i | i | i | i
COc1ccc(N(C(=O)CNC(=O)c2ccco2)C(C(=O)NCC2CCCO2)c2ccccc2)cc1 (stereo not given) | i | i | i | i | 11*
CN(C(=O)c1ccc(-c2nn(C)c(=O)c3ccccc23)cc1)C1CCCCC1 | i | i | i | i | i
CCCCN1/C(=C/c2ccc3ccccc3[n+]2CC)Sc2ccccc21 | i | 204* | i | i | i
O=C(NC(=S)NC1C2CC3CC(C2)CC1C3)c1ccccc1 (stereo not given) | i | i | i | i | i
NC(=O)c1nsc(C(=O)N(c2ccc(F)cc2)C(C(=O)NCC2CCCO2)c2ccc3ncccc3c2)c1N (stereo not given) | i | i | i | i | i
O=S(=O)(c1ccccc1Cl)N1CCC(Cc2ccccc2)CC1 | i | i | i | i | 20*
COCc1ccc(CN2CCC(C(=O)Nc3cccc(-c4cccc(Cl)c4)c3)CC2)o1 | i | i | i | i | i
CC(C)C(=O)Nc1c2c(nn1-c1ccc([N+](=O)[O-])cc1)CS(=O)(=O)C2 | i | i | i | i | i
N/C(=N\OC(=O)c1ccco1)c1cccc(Br)c1 | i | i | i | i | i
SMILES | TRPC6 activator | TRPC4 act | TRPC4 inh | TRPC6 inh | TRPC4 PAM
CC(=O)C1=C(O)C(=O)N(Cc2ccco2)C1c1ccc2c(c1)OCO2 (stereo not given) | i | i | -7* | i | i
CN(C)C(=O)c1c(NC(=O)c2ccccc2)sc2c1CCC2 | i | i | i | i | i
CN(C)c1ccc(NC(=S)N2CCN(c3ncc(C(F)(F)F)cc3Cl)CC2)cc1 | i | 127* | i | i | i
Cc1cc(Nc2ccc3c(c2)OCCO3)c2ccccc2n1 | i | i | i | i | i
CCc1cc2c(SCC(=O)N(C)C3CCS(=O)(=O)C3)ncnc2s1 (stereo not given) | i | i | i | i | 28*
O=C(NC1CCCCCCC1)c1cnccn1 | i | i | i | i | 12*
Cc1ccc(C2N(c3cccc(Cl)c3)C(=O)C3CCCN32)o1 (stereo not given) | i | i | i | i | 33*
CCOCCCn1c(=NC(=O)c2cccnc2)c(C(=O)OCC)cc2c(=O)n3ccccc3nc21 | i | i | i | i | i
CCOC(=O)C1=NN(c2ccccc2C)C2=NC(C)=C(C(=O)OC)C(c3cccc(OC)c3)N12 (stereo not given) | i | i | -5* | i | i
CC12CC3CC(C)(C1)CC(C(=O)N1CCCC1)(C3)C2 | i | i | -6* | i | i
CCCCCc1cc(=O)oc2c(C(CCN3CCCC(C)C3)c3ccc(N(C)C)cc3)c(OC)cc(OC)c12 (stereo not given) | i | i | i | i | i
O=C(c1ccc(S(=O)(=O)Nc2ccccc2)cc1)N1CCCC(C(F)(F)F)C1 (stereo not given) | i | 54* | i | i | i
CCn1c(SCC(=O)NNC(=O)c2ccc(C)cc2)nnc1-c1ccco1 | i | i | i | i | i
O=C(/C=C/c1ccc(S(=O)(=O)N2CCOCC2)cc1)NC(=S)Nc1ccc(N2CCOCC2)cc1 | i | i | i | i | 12*
Cc1ccc(-c2nnc(N3CCC(C)CC3)c3ccccc23)cc1C | i | i | i | i | 63*
OC(COc1ccc2ccccc2c1)Cn1ccnc1 (stereo not given) | i | i | i | i | 11*
CN(CCOc1ccccc1)CC(O)COc1ccccc1 (stereo not given) | i | i | -6* | i | i
COc1ccc(C(CNC(=S)NCc2ccccc2)N2CCCC2)cc1 (stereo not given) | i | i | -6* | i | i
Cn1c(C(=O)NCCN2CCOCC2)cc2c(=O)n(C)c3ccccc3c21 | i | i | i | i | i
COc1cccc(NC(=O)CCC(=O)N2CC(C)Oc3ccc(C)cc32)c1 (stereo not given) | i | i | -7* | i | i
C#Cc1ccc(CN2CCCC(C(=O)Nc3ccccc3Oc3cccnc3)C2)cc1 (stereo not given) | i | i | -6* | i | i
CNCCOc1ccc(Cl)c(Cl)c1 | i | 75* | i | i | 40*
CN(C)CCSc1nc(-c2ccccc2)nc2c1CCCC2 | i | 68* | i | i | 20*
CC(C)C(NC(=O)c1ccccc1NC(=O)c1ccccc1)C(=O)NCCCn1ccnc1 (stereo not given) | i | i | i | i | i
